Legend:
L1210 [1] = test: Antitumor activity in the mice with intraperitoneal implanted L1210 lymphoid leukemia at the dose of 75 mg/kg/day x 5 was determined as mean survival of treated group compared to untreated; 18.5/9.5; format: functional, Mus musculus
L1210 [2] = test: Antitumor activity in the mice with intraperitoneal implanted L1210 lymphoid leukemia at the dose of 50 mg/kg/day x 5 was determined as mean survival of treated group compared to untreated; 19/8; format: functional, Mus musculus
Method in brief: (§1)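 C3D2F1/J female mice (C3H/HeJ female × DBA/2J male), groups of six to eight, average weight 25 g. Inoculated ip with 1 × 10^6 L1210 ascites cells taken from DBA/2Ha donor mice bearing 3-5 day old tumors. Compounds were dissolved in 0.154 N NaOH, neutralized with 0.154 N HCl (final 0.9% NaCl), and given ip daily for 5 days from 24 h post-implant. Median survival T/C; ILS = (T/C − 1) × 100; 30-day survivors counted.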

L1210 [3] = test: Antitumor activity in the mice with intraperitoneal implanted L1210 lymphoid leukemia at the dose of 25 mg/kg/day x 5 was determined as mean survival of treated group compared to untreated; 16/8.5; format: functional, Mus musculus; method in brief: as §1
L1210 [4] = test: Antitumor activity in mice with intraperitoneal implanted L1210 lymphoid leukemia at the dose 75 mg/kg/day x 5 was determined as weight change (g/mouse) on 8th day; format: functional
Method in brief: (§2)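 C3D2F1/J female mice (C3H/HeJ × DBA/2J), groups of six to eight, average 25 g, inoculated ip with 1 × 10^6 L1210 ascites cells taken from DBA/2Ha donor mice carrying 3-5 day tumors. Compound dissolved in 0.154 N NaOH, then neutralized with 0.154 N HCl to give 0.9% NaCl. Given ip daily for 5 consecutive days starting 24 h after implantation. Body weight change per mouse recorded on day 8.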

L1210 [5] = test: In Vitro evaluation for the antiproliferative activity by observing the growth inhibition of L1210 lymphoid leukemia cells in culture at 72 hour; format: functional, Mus musculus
Method in brief: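 Growth of L1210 lymphoid leukemia cells in culture measured by Trypan blue exclusion of viable cells after 72 h of drug exposure. ED50 is the concentration giving 50% growth inhibition. In some runs the compound was first preincubated in medium at 37 °C for 24 or 48 h before the assay.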

L1210 [6] = test: Antitumor activity in mice with intraperitoneal implanted L1210 lymphoid leukemia at the dose 25 mg/kg/day x 5 was determined as weight change (g/mouse) on 8th day; format: functional; method in brief: as §2
L1210 [7] = test: Antitumor activity in mice with intraperitoneal implanted L1210 lymphoid leukemia at the dose 50 mg/kg/day x 5 was determined as weight change (g/mouse) on 8th day; format: functional; method in brief: as §2
L1210 [8] = test: Antitumor activity in the mice with intraperitoneal implanted L1210 lymphoid leukemia at the dose 25 mg/kg/day x 5 was determined and number of animals survived on 30 th day were reported; 0/8; format: functional, Mus musculus
Method in brief: (§3)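 Female C3D2F1/J mice (C3H/HeJ × DBA/2J), groups of six to eight, average weight 25 g. Each mouse got 1 × 10^6 L1210 ascites cells ip, taken from DBA/2Ha donor mice bearing 3-5 day tumors. Compound was dissolved in 0.154 N NaOH and neutralized with 0.154 N HCl (final 0.9% NaCl). Dosed ip daily ×5, starting 24 h after implant. Recorded body weight change on day 8, survival range, median survival and 30-day survivors. ILS = (T/C − 1) × 100.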

L1210 [9] = test: Antitumor activity in the mice with intraperitoneal implanted L1210 lymphoid leukemia at the dose 50 mg/kg/day x 5 was determined as Survival time in days; Range is 17-24 days; format: functional, Mus musculus; method in brief: as §3
L1210 [10] = test: Antitumor activity in the mice with intraperitoneal implanted L1210 lymphoid leukemia at the dose 50 mg/kg/day x 5 was determined and number of animals survived on 30 th day were reported; 0/8; format: functional, Mus musculus; method in brief: as §3
L1210 [11] = test: Antitumor activity in the mice with intraperitoneal implanted L1210 lymphoid leukemia at the dose 75 mg/kg/day x 5 was determined and number of animals survived on 30 th day were reported; 1/8; format: functional, Mus musculus; method in brief: as §1
L1210 [12] = test: Antitumor activity in the mice with intraperitoneal implanted L1210 lymphoid leukemia at the dose 50 mg/kg/day x 5 was determined as percentage increase in the life span as compared with control tumor bearers; format: functional; conditions: Mus musculus, L1210, ip; method in brief: as §1
L1210 [13] = test: Antitumor activity in the mice with intraperitoneal implanted L1210 lymphoid leukemia at the dose 75 mg/kg/day x 5 was determined as percentage increase in the life span as compared with control tumor bearers; format: functional; conditions: Mus musculus, L1210, ip; method in brief: as §1
L1210 [14] = test: Antitumor activity in the mice with intraperitoneal implanted L1210 lymphoid leukemia at the dose 25 mg/kg/day x 5 was determined as Survival time in days; Range is 8-21 days; format: functional, Mus musculus; method in brief: as §3
L1210 [15] = test: Antitumor activity in the mice with intraperitoneal implanted L1210 lymphoid leukemia at the dose 25 mg/kg/day x 5 was determined as percentage increase in the life span as compared with control tumor bearers; format: functional; conditions: Mus musculus, L1210, ip; method in brief: as §3
L1210 [16] = test: Antitumor activity in the mice with intraperitoneal implanted L1210 lymphoid leukemia at the dose 75 mg/kg/day x 5 was determined as Survival time in days; Range is 14- >45 days; format: functional, Mus musculus; method in brief: as §1
L1210 [17] = test: Antitumor activity in the mice with intraperitoneal implanted L1210 lymphoid leukemia at the dose of 19.1 and 26 mg/kg/day x 5 was determined as mean survival of treated group compared to untreated; 10.5/10; format: functional, Mus musculus; method in brief: as §1
L1210 [18] = test: Antitumor activity in mice with intraperitoneal implanted L1210 lymphoid leukemia at the dose 9.2 and 12.6 mg/kg/day x 5 was determined as weight change (g/mouse) on 8th day; format: functional; method in brief: as §3
L1210 [19] = test: Antitumor activity in the mice with intraperitoneal implanted L1210 lymphoid leukemia at the dose of 9.2 and 12.6 mg/kg/day x 5 was determined as mean survival of treated group compared to untreated; 16.5/11; format: functional, Mus musculus
L1210 [20] = test: Antitumor activity in mice with intraperitoneal implanted L1210 lymphoid leukemia at the dose 19.1 and 26 mg/kg/day x 5 was determined as weight change (g/mouse) on 8th day; format: functional; method in brief: as §3
L1210 [21] = test: Antitumor activity in the mice with intraperitoneal implanted L1210 lymphoid leukemia at the dose 9.2 and 12.6 mg/kg/day x 5 was determined as Survival time in days; Range is 13-23 days; format: functional, Mus musculus; method in brief: as §1
L1210 [22] = test: Antitumor activity in the mice with intraperitoneal implanted L1210 lymphoid leukemia at the dose 19.1 and 26 mg/kg/day x 5 was determined and number of animals survived on 30 th day were reported; 0/8; format: functional, Mus musculus; method in brief: as §3
L1210 [23] = test: Antitumor activity in the mice with intraperitoneal implanted L1210 lymphoid leukemia at the dose 9.2 and 12.6 mg/kg/day x 5 was determined as percentage increase in the life span as compared with control tumor bearers; format: functional, Mus musculus; method in brief: as §1
L1210 [24] = test: Antitumor activity in the mice with intraperitoneal implanted L1210 lymphoid leukemia at the dose 9.2 and 12.6 mg/kg/day x 5 was determined and number of animals survived on 30 th day were reported; 0/6; format: functional, Mus musculus; method in brief: as §1
L1210 [25] = test: Antitumor activity in the mice with intraperitoneal implanted L1210 lymphoid leukemia at the dose 19.1 and 26 mg/kg/day x 5 was determined as percentage increase in the life span as compared with control tumor bearers; format: functional, Mus musculus; method in brief: as §3
L1210 [26] = test: Antitumor activity in the mice with intraperitoneal implanted L1210 lymphoid leukemia at the dose 19.1 and 26 mg/kg/day x 5 was determined as Survival time in days; Range is 9-12 days; format: functional, Mus musculus; method in brief: as §3

C[C@]12CC[C@H]3[C@@H](CCC4=CC(=O)CC[C@@]43C)[C@@H]1CC[C@@H]2C(=O)COP(=O)(O)OC[C@H]1O[C@@H](n2ccc(N)nc2=O)[C@@H](O)[C@@H]1O
T/C (L1210 [1]): 18.5
T/C (L1210 [2]): 19
T/C (L1210 [3]): 16
Weight change (L1210 [4]): -0.09 g mouse-1
ED 50 (L1210 [5]): 0.05 µM
Weight change (L1210 [6]): -0.54 g mouse-1
Weight change (L1210 [7]): -0.94 g mouse-1
Survivors (L1210 [8]): 0
Survival time (L1210 [9]): 17 days
Survivors (L1210 [10]): 0
Survivors (L1210 [11]): 1
ILS at 50 mg/kg/day (L1210 [12]): 138%
ILS at 75 mg/kg/day (L1210 [13]): 95%
Survival time (L1210 [14]): 8 days
ILS at 25 mg/kg/day (L1210 [15]): 88%
Survival time (L1210 [16]): 14 days

C[C@]12CC[C@H]3[C@@H](CCC4=CC(=O)CC[C@@]43C)[C@@H]1CC[C@@H]2C(=O)O.Nc1ccn([C@@H]2O[C@H](CO)[C@@H](O)[C@@H]2O)c(=O)n1
T/C (L1210 [17]): 10.5
Weight change (L1210 [18]): -3.58 g mouse-1
T/C (L1210 [19]): 16.5
Weight change (L1210 [20]): -4.25 g mouse-1
Survival time (L1210 [21]): 13 days
Survivors (L1210 [22]): 0
ILS (L1210 [23]): 50%
Survivors (L1210 [24]): 0
ILS (L1210 [25]): 5%
Survival time (L1210 [26]): 9 days

From ChEMBL document CHEMBL1121364, “Nucleoside conjugates as potential antitumor agents. 3. Synthesis and antitumor activity of 1-(beta-D-arabinofuranosyl)cytosine conjugates of corticosteroids” (1980)
